Measured values: ChEMBL document CHEMBL2311492, “Small molecule amides as potent ROR-γ selective modulators” (Bioorg Med Chem Lett, 2013)
Converted amounts (≈) assume the structure as drawn. The source made the active and inactive calls. No cut-off for these calls is given here.

Tests used:
[1] = biological target: T1, Nuclear receptor ROR-gamma (Homo sapiens, UniProt P51449); assay: Displacement of [3H]-T0903017 from GST-tagged ROR-gamma (unknown origin) after 20 hrs
T1 sequence (P51449 whole entry): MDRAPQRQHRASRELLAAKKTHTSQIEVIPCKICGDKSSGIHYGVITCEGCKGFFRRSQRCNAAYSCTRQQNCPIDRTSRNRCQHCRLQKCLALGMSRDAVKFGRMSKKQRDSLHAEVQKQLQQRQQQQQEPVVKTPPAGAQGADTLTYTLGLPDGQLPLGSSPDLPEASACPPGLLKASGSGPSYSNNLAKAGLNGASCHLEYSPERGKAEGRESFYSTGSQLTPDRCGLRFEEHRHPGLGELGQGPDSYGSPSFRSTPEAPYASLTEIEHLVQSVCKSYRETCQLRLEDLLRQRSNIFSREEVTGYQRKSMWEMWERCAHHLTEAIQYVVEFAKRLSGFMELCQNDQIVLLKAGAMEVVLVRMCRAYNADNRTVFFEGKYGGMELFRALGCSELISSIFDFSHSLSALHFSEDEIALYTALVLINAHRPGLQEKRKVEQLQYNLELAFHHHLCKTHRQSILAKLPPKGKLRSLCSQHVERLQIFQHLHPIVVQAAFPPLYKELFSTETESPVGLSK

Cytochrome P450 3A4 = Cytochrome P450 3A4 (Homo sapiens, UniProt P08684); assay: Inhibition of CYP3A4 (unknown origin) at 10 uM; type: ADME
Cytochrome P450 3A4, sequence (P08684 whole entry): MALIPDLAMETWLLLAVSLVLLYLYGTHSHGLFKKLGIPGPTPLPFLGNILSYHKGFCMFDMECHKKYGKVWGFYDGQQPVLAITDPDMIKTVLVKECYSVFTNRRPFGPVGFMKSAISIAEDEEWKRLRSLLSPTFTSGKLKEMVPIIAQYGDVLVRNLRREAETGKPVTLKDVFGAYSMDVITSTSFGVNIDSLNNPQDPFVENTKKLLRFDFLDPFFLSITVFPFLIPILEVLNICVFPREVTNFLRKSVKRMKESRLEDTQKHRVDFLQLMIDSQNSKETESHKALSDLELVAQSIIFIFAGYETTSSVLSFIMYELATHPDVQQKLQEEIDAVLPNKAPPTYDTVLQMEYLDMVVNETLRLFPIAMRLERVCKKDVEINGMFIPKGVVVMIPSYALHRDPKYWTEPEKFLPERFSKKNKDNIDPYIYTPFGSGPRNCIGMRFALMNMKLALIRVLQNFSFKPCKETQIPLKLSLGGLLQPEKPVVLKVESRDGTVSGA

Cytochrome P450 2D6 = Cytochrome P450 2D6 (Homo sapiens, UniProt P10635); assay: Inhibition of CYP2D6 (unknown origin) at 10 uM; type: ADME
Cytochrome P450 2D6, sequence (P10635 whole entry): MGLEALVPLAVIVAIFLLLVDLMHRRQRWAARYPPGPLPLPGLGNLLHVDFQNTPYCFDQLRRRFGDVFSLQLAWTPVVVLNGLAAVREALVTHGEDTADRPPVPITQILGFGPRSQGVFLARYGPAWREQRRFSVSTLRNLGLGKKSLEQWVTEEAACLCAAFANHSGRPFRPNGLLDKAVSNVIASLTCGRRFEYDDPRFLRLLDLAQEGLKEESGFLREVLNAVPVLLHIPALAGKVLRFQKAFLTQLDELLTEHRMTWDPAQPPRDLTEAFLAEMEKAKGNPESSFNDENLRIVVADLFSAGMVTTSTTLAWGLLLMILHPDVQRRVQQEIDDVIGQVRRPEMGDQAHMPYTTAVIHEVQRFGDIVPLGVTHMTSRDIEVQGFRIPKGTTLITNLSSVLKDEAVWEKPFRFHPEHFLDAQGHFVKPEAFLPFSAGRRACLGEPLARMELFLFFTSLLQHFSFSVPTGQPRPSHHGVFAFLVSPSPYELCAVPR

Cytochrome P450 1A2 = biological target: T2, Cytochrome P450 1A2 (Homo sapiens, UniProt P05177); assay: Inhibition of CYP1A2 (unknown origin) at 10 uM; type: ADME
T2 sequence (P05177 whole entry): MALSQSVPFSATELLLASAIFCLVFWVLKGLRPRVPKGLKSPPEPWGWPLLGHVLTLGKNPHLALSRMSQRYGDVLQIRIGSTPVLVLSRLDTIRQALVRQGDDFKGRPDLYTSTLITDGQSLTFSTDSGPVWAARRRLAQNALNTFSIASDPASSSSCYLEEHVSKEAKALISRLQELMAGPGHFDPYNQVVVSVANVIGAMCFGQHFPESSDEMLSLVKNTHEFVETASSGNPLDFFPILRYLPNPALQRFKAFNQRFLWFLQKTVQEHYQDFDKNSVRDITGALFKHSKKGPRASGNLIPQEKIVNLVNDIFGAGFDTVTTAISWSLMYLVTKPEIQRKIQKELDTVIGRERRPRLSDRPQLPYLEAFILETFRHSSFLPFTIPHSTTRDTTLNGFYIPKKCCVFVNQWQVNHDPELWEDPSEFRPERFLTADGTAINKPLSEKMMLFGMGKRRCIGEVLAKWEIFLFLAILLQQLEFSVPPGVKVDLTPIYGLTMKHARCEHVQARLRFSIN

Cytochrome P450 2C9 = Cytochrome P450 2C9 (Homo sapiens, UniProt P11712); assay: Inhibition of CYP2C9 (unknown origin) at 10 uM; type: ADME
Cytochrome P450 2C9, sequence (P11712 whole entry): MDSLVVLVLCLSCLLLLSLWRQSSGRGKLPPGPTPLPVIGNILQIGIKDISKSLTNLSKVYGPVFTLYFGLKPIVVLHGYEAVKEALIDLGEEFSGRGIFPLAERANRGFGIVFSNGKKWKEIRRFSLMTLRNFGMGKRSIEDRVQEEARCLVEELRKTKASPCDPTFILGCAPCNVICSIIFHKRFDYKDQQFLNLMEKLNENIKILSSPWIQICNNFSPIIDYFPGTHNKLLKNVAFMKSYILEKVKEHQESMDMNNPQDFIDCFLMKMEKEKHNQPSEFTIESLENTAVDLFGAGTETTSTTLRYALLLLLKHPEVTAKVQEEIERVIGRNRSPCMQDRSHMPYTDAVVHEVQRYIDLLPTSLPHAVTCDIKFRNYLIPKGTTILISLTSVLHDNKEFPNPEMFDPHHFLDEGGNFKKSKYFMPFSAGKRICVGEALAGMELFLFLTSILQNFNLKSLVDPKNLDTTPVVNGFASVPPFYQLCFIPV

[2] = Solubility of the compound in phosphate buffered saline at 100 uM at pH 7.4 after 20 hrs; type: physicochemical; conditions: buffer, pH 7.4, 20 h
Summary of the method: (§1)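 100 µM compound solutions shaken at room temperature for 20 hr in PBS pH 7.4 or sodium citrate buffer pH 5.0; dissolved concentration reported in µM.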

[3] = Solubility of the compound in sodium citrate buffer at 100 uM at pH 5 after 20 hrs; type: physicochemical; conditions: pH 5, 20 h; summary of the method: as §1
[4] = Drug level in C57Bl6 mouse brain at 10 mg/kg, ip after 6 hrs; type: ADME, organism-based; parameters: dose 10 mg/kg, route intraperitoneal; conditions: read-out: Drug uptake
Brain = assay: Brain penetration in C57Bl6 mouse brain at 10 mg/kg, ip after 6 hrs; type: ADME, organism-based; parameters: dose 10 mg/kg, route intraperitoneal; conditions: in vivo
[5] = Plasma concentration in C57Bl6 mouse at 10 mg/kg, ip after 6 hrs; type: ADME, organism-based; parameters: dose 10 mg/kg, route intraperitoneal
[6] = biological target: T3, Oxysterols receptor LXR-alpha (Homo sapiens) (UniProt Q13133); assay: Modulation of LXR-alpha (unknown origin)
T3 sequence (whole entry): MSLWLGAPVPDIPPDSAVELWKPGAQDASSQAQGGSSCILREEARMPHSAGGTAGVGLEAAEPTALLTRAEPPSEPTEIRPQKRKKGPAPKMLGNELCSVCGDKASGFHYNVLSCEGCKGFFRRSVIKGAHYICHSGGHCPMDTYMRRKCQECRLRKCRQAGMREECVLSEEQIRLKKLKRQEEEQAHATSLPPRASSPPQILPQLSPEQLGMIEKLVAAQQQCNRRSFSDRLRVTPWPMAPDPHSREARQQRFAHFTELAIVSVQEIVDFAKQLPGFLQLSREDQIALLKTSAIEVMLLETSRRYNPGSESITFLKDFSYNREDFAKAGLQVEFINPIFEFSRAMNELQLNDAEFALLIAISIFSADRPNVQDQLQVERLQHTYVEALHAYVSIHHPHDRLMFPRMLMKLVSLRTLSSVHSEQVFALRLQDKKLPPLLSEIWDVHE

[7] = biological target: T4, Bile acid receptor (Homo sapiens) (UniProt Q96RI1); assay: Modulation of FXR (unknown origin)
T4 sequence (whole entry): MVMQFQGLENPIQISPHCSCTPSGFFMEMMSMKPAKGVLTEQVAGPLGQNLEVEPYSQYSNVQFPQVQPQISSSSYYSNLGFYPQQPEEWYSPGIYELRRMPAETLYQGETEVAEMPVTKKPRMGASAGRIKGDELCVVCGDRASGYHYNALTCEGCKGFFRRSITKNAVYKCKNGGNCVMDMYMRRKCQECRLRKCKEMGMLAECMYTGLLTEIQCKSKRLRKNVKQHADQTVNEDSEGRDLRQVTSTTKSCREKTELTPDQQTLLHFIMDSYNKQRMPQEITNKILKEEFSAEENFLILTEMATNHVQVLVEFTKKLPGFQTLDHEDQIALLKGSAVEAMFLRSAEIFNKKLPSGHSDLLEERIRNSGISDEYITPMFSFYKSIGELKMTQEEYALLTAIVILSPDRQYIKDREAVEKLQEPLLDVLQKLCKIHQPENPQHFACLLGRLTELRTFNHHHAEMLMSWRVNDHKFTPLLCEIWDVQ

IC50 [1]	inhibition (INH) (Cytochrome P450 3A4)	inhibition (INH) (Cytochrome P450 2D6)	inhibition (INH) (Cytochrome P450 1A2)	inhibition (INH) (Cytochrome P450 2C9)	solubility [2]	solubility [3]	Compound	other results
Not Active	–	–	–	–	–	–	COc1ccc(C(CC(=O)NCc2ccccc2)c2c(O)cc(OC)cc2OC)cc1 (stereo not drawn)	–
Not Active	–	–	–	–	–	–	COc1ccc(C(CC(=O)N2CCCC2)c2c(O)cc(OC)cc2OC)cc1 (stereo not drawn)	–
–	75%	-7%	4%	65%	18 µM (≈ 7.7 µg/mL)	19.5 µM (≈ 8.34 µg/mL)	COc1ccc(C(CC(=O)N2CC(C)CC(C)C2)c2c(O)cc(OC)cc2OC)cc1 (stereo not drawn)	–
–	97%	15%	3%	92%	15.6 µM (≈ 6.89 µg/mL)	15.2 µM (≈ 6.71 µg/mL)	COc1cc(O)c(C(CC(=O)N2CC(C)CC(C)C2)c2ccc3c(c2)OCO3)c(OC)c1 (stereo not drawn)	concentration at 6 h [4]: 780 nM; Drug uptake (Brain): 260%; concentration at 6 h [5]: 300 nM; Activity [6]: inactive; Activity [7]: inactive
Not Active	–	–	–	–	–	–	COc1ccc(C(CC(=O)N2CCOCC2)c2c(O)cc(OC)cc2OC)cc1 (stereo not drawn)	–
Not Active	–	–	–	–	–	–	COc1ccc(C(CC(=O)NC2CCCC2)c2c(O)cc(OC)cc2OC)cc1 (stereo not drawn)	–
Not Active	–	–	–	–	–	–	COc1ccc(C(CC(=O)N2CCCCC2)c2c(O)cc(OC)cc2OC)cc1 (stereo not drawn)	–
–	70%	-11%	-22%	53%	12.7 µM (≈ 5.43 µg/mL)	6 µM (≈ 2.57 µg/mL)	COc1cc(O)c(C(CC(=O)N2CC(C)CC(C)C2)c2ccccc2OC)c(OC)c1 (stereo not drawn)	–
